Calls of active or inactive are those of the source. Square brackets hold non-standard residues; d marks the D form. Peptide text beside a SMILES is read from it. * marks the point of attachment. NH(4-amidinobenzyl) = N=C(N)c1ccc(CN*)cc1

As a reminder, the Ki is the equilibrium dissociation constant of an inhibitor or competing ligand from its target. As usually defined, the IC50 is the concentration needed to halve the response being measured. By half-life is commonly meant the time needed for the level to fall by half in the phase considered. A low value points to fast loss.

One series is filed under the species Homo sapiens. Briefly: Selectivity ratio of Ki for recombinant human furin to Ki for recombinant human PACE4. In a few lines: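 Ratio of Ki values. Furin Ki measured at 0.54 nM enzyme in Hepes pH 7.5; PACE4 Ki measured at 20.18 nM enzyme in Bis-Tris pH 6.5. Both used 100 µM pGlu-RTKR-AMC with fluorescence at ex 370 / em 460 nm, and Ki came from Cheng-Prusoff (Morrison's equation for one PACE4 value).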

Another series addresses Furin (Homo sapiens, UniProt P09958). Briefly: Inhibition of recombinant human furin using pGlu-Arg-Thr-Lys-Arg-AMC peptide as substrate by spectrofluorometry. A digest of the protocol:
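Recombinant human furin at 0.54 nM (Km 5.040 µM) in 100 mM Hepes pH 7.5, 1 mM CaCl2, 1 mM β-mercaptoethanol and 1.8 mg/mL BSA. Substrate pGlu-RTKR-AMC at 100 µM per well. Fluorescence read at ex 370 / em 460 nm. Ki derived by Cheng-Prusoff.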

The test system of series [1] is LNCaP. Put plainly: Antiproliferative activity against human LNCAP cells after 72 hrs by MTT assay. The class given is functional, cell-based. In a few lines: (§1)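 MTT proliferation read-out. DU145 cultured in RPMI-1640 with 5% FBS; LNCaP cultured in RPMI-1640 with 10% FBS. IC50 calculated from dose-response curves.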
(In general: Formazan colour is commonly taken as a measure of viable cells.)

Series [2] concerns DU-145. Briefly: Antiproliferative activity against human DU145 cells after 72 hrs by MTT assay. The class given is functional, cell-based. A digest of the protocol:
as §1

Series [3] deals with T1, Proprotein convertase subtilisin/kexin type 6 (Homo sapiens, UniProt P29122).
T1 sequence (P29122 whole entry): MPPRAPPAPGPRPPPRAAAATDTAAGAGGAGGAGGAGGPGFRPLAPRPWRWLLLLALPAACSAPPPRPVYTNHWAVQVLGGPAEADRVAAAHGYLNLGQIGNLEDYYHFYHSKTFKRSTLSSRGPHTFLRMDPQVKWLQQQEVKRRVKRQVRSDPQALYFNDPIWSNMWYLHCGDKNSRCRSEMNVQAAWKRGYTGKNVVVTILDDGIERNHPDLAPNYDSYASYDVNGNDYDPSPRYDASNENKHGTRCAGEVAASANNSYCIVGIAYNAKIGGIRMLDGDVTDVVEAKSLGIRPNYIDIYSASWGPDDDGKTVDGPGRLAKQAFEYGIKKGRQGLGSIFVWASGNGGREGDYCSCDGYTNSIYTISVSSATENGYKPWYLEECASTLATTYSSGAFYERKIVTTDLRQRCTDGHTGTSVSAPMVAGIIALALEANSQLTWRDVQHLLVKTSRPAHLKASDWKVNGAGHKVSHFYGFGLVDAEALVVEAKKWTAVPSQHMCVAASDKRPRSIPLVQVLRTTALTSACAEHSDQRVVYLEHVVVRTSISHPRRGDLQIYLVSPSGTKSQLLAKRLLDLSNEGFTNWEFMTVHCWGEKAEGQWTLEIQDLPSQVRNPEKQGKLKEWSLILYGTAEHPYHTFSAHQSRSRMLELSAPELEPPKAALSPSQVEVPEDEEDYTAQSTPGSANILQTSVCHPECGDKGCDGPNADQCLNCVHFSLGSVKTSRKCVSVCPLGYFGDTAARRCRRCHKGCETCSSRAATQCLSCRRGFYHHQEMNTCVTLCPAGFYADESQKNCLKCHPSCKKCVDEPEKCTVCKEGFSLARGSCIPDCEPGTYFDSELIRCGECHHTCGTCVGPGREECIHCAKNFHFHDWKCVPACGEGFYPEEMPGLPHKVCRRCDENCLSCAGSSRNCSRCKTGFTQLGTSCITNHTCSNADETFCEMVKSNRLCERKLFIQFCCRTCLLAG
Briefly: Inhibition of recombinant human PACE4 using pGlu-Arg-Thr-Lys-Arg-AMC peptide as substrate by spectrofluorometry.

A short description of series [4]: Drug uptake in human DU145 cells at 1 uM after 48 hrs using FITC-labeled compounds by propidium iodide/ trypan blue-dual staining based flow cytometry. The class given is ADME, cell-based. The note with it: du-145, 1 h, in the assay text read “1 hr” for “48 hrs”. A digest of the protocol: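 DU145 cells plated at 200000 per 100 mm dish and grown 48 h at 37 °C. FITC-labelled analogue added at 1 µM for 1 h at 37 °C. Cells harvested with 0.05% trypsin and washed in PBS. PI added at 10 µg/mL final just before acquisition. A parallel set was quenched with 0.04% trypan blue. Flow cytometry on ≥10000 events with 488/638 nm lasers.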
In general terms: In flow cytometry, cells or beads pass a laser one at a time.

The test system of series [5] is DU-145. Briefly: Antiproliferative activity against human DU145 cells at <150 uM after 72 hrs by MTT assay. The class given is functional, cell-based. In a few lines:
(§2)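 Doses tested up to 150 µM. MTT read-out on DU145 (RPMI-1640, 5% FBS) or LNCaP (RPMI-1640, 10% FBS).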

The test system of series [6] is LNCaP. Briefly: Antiproliferative activity against human LNCAP cells at <150 uM after 72 hrs by MTT assay. It counts as functional, cell-based. In a few lines: as §2
A short description of series [7]: Half life in human plasma. The class given is ADME, cell-free.
[8] abbreviates: Homo sapiens, LNCaP, 72 h, read-out: IC50.
Setting [9] is: Homo sapiens, DU-145, 72 h, read-out: IC50.

Chain of Furin (P09958 whole entry): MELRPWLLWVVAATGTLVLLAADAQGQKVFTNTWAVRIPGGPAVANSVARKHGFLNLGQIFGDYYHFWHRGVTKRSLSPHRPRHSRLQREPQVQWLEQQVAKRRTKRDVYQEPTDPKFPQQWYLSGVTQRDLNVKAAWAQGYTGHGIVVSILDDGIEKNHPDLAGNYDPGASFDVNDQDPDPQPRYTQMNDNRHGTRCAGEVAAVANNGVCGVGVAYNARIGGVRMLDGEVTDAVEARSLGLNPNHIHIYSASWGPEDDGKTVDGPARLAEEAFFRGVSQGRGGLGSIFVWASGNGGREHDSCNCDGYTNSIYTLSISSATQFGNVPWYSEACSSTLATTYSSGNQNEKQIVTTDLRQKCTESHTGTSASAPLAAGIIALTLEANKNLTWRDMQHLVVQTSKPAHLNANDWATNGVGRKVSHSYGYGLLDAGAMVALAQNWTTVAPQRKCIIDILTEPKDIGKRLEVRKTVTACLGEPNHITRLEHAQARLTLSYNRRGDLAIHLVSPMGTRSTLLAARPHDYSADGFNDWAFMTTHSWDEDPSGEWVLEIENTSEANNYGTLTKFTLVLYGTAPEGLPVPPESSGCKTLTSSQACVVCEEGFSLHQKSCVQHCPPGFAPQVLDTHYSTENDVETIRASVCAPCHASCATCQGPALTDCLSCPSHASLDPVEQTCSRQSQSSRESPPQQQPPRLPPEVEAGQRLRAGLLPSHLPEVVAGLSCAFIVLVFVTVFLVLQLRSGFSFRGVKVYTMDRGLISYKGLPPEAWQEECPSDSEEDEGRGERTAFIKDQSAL

In the case of `CC(=O)N[C@H](CC(C)C)C(=O)N[C@@H](CC(C)C)C(=O)N[C@@H](CC(C)C)C(=O)N[C@@H](CC(C)C)C(=O)N[C@@H](CCCNC(=N)N)C(=O)N[C@H](C(=O)N[C@@H](CCCCN)C(=O)NCc1ccc(C(=N)N)cc1)C(C)C` (Ac-[dL]LLLRVK-{NH(4-amidinobenzyl)}), in the series listed under Homo sapiens, the Ratio Ki was determined as 2.

As to `CC(=O)N[C@H](CC(C)C)C(=O)N[C@@H](CC(C)C)C(=O)N[C@@H](CC(C)C)C(=O)N[C@@H](CC(C)C)C(=O)N[C@@H](CCCNC(=N)N)C(=O)N[C@H](C(=O)N[C@@H](CCCCN)C(=O)NCCc1ccc(C(=N)N)cc1)C(C)C`, the Ki on Furin was 41 nM; in series [3], 17 nM. In the series listed under Homo sapiens, the Ratio Ki came to 2. For the same molecule, the IC50 with LNCaP [1] (setting [8]) and in the series with DU-145 [2] (setting [9]) was 80000 nM each time.

As to `CC(C)C[C@H](NC(=O)[C@H](CC(C)C)NC(=O)[C@H](CC(C)C)NC(=O)[C@@H](CC(C)C)NC(=O)CCN)C(=O)N[C@@H](CCCNC(=N)N)C(=O)N[C@H](C(=O)N[C@@H](CCCCN)C(=O)NCc1ccc(C(=N)N)cc1)C(C)C`, in series [4], the Drug uptake entry was “Active”.

As for `CC(=O)N[C@H](CC(C)C)C(=O)N[C@@H](CC(C)C)C(=O)N[C@@H](CC(C)C)C(=O)N[C@@H](CC(C)C)C(=O)N[C@@H](CCCNC(=N)N)C(=O)N[C@H](C(=O)N[C@@H](CCCCN)C(=O)NCc1ccc2c(N)n[nH]c2c1)C(C)C`, the figures for the Ki (on Furin; in series [3]) were 825 nM and 700 nM, respectively. For the same molecule, in the series listed under Homo sapiens, the Ratio Ki amounted to 1. Further, the IC50 result in the series with LNCaP [1] (lncap) and with DU-145 [2] (du-145) was “Nd(Insoluble)” each time.

As for `CC(=O)N[C@H](CC(C)C)C(=O)N[C@@H](CC(C)C)C(=O)N[C@@H](CC(C)C)C(=O)N[C@@H](CC(C)C)C(=O)N[C@@H](CCCNC(=N)N)C(=O)N[C@H](C(=O)N[C@@H](CCCCN)C(=O)NCc1ccc(C(=N)N)c(O)c1)C(C)C`, the Ki on Furin was determined as 240 nM; in series [3], 53 nM. In addition, the Ratio Ki in the series listed under Homo sapiens was 5. The IC50 with LNCaP [1] (setting [8]) is 113000 nM; in the series with DU-145 [2] (setting [9]) it was 50000 nM.

With `CC(=O)N[C@H](CC(C)C)C(=O)N[C@@H](CC(C)C)C(=O)N[C@@H](CC(C)C)C(=O)N[C@@H](CC(C)C)C(=O)N[C@@H](CCCNC(=N)N)C(=O)N[C@H](C(=O)N[C@@H](CCCCN)C(=O)N[C@H](CO)CCCNC(=N)N)C(C)C`, the results for the Ki (on Furin; in series [3]) were 250 nM and 190 nM, respectively. The outcome in the series on DU-145 [5] and with LNCaP [6] was inactive.

As to `CC(=O)N[C@H](CC(C)C)C(=O)N[C@@H](CC(C)C)C(=O)N[C@@H](CC(C)C)C(=O)N[C@@H](CC(C)C)C(=O)N[C@@H](CCCNC(=N)N)C(=O)N[C@H](C(=O)N[C@@H](CCCCN)C(=O)NC/C=C/CNC(=N)N)C(C)C`, the Ki on Furin is 38 nM; in series [3] it was 13 nM. The Ratio Ki in the series filed under Homo sapiens came out at 3. Moreover, the IC50 in the series on LNCaP [1] (setting [8]) was 210000 nM; with DU-145 [2] (setting [9]) it was 40000 nM.

`CC(C)C[C@H](NC(=O)[C@H](CC(C)C)NC(=O)[C@H](CC(C)C)NC(=O)[C@@H](CC(C)C)NC(=O)CCN)C(=O)N[C@@H](CCCNC(=N)N)C(=O)N[C@H](C(=O)N[C@@H](CCCCN)C(=O)NCc1ccc(C(=N)N)nc1)C(C)C`: the Drug uptake entry in series [4] was “Active”.

Regarding `CC(=O)N[C@H](CC(C)C)C(=O)N[C@@H](CC(C)C)C(=O)N[C@@H](CC(C)C)C(=O)N[C@@H](CC(C)C)C(=O)N[C@@H](CCCNC(=N)N)C(=O)N[C@H](C(=O)N[C@@H](CCCCN)C(=O)NCC#CCNC(=N)N)C(C)C`, the inhibition constant (Ki) on Furin stood at 60 nM; in series [3], 32 nM. Also, in the series filed under Homo sapiens, the Ratio Ki came to 2. Moreover, the IC50 with LNCaP [1] (setting [8]) was 125000 nM; in the series on DU-145 [2] (setting [9]) it was 110000 nM.

On to `CC(=O)N[C@H](CC(C)C)C(=O)N[C@@H](CC(C)C)C(=O)N[C@@H](CC(C)C)C(=O)N[C@@H](CC(C)C)C(=O)N[C@@H](CCCNC(=N)N)C(=O)N[C@H](C(=O)N[C@@H](CCCCN)C(=O)NCc1ccc(C(=N)N)c(N)c1)C(C)C`, for which the results for the Ki (at Furin; in series [3]) were 60 nM and 14 nM, respectively. Further, in the series filed under Homo sapiens, the Ratio Ki came to 4. The IC50 in the series on LNCaP [1] (setting [8]) worked out at 58000 nM; with DU-145 [2] (setting [9]), 61000 nM.

As for `CC(=O)N[C@H](CC(C)C)C(=O)N[C@@H](CC(C)C)C(=O)N[C@@H](CC(C)C)C(=O)N[C@@H](CC(C)C)C(=O)N[C@@H](CCCNC(=N)N)C(=O)N[C@H](C(=O)N[C@@H](CCCCN)C(=O)NCc1ccc2c(N)noc2c1)C(C)C`, the Ki was found to be 614 nM at Furin and 500 nM in series [3]. Also, the Ratio Ki in the series listed under Homo sapiens is 1. Besides, the IC50 entry with LNCaP [1] (lncap) and in the series with DU-145 [2] (du-145) was “Nd(Insoluble)” each time.

Regarding `CC(=O)N[C@H](CC(C)C)C(=O)N[C@@H](CC(C)C)C(=O)N[C@@H](CC(C)C)C(=O)N[C@@H](CC(C)C)C(=O)N[C@@H](CCCNC(=N)N)C(=O)N[C@H](C(=O)N[C@@H](CCCCN)C(=O)N[C@@H](CCCNC(=N)N)C(N)=O)C(C)C`, in the series filed under Homo sapiens, the Ratio Ki was 32.

As for `CC(=O)N[C@H](CC(C)C)C(=O)N[C@@H](CC(C)C)C(=O)N[C@@H](CC(C)C)C(=O)N[C@@H](CC(C)C)C(=O)N[C@@H](CCCNC(=N)N)C(=O)N[C@H](C(=O)N[C@@H](CCCCN)C(=O)NCc1ccc(C(=N)N)nc1)C(C)C`, the Ki was 21.5 nM on Furin and 2.6 nM in series [3]. In addition, the Ratio Ki in the series filed under Homo sapiens worked out at 8. The results for the IC50 with LNCaP [1] (setting [8]) and with DU-145 [2] (setting [9]) were 140000 nM and 130000 nM, respectively.

For the molecule `CC(=O)N[C@H](CC(C)C)C(=O)N[C@@H](CC(C)C)C(=O)N[C@@H](CC(C)C)C(=O)N[C@@H](CC(C)C)C(=O)N[C@@H](CCCNC(=N)N)C(=O)N[C@H](C(=O)N[C@@H](CCCCN)C(=O)NCc1c(F)c(F)c(C(=N)N)c(F)c1F)C(C)C`, the figures for the Ki (on Furin; in series [3]) were 600 nM and 240 nM, respectively. Also, the Ratio Ki in the series filed under Homo sapiens came out at 2. Also, the IC50 with LNCaP [1] (setting [8]) stood at 230000 nM; with DU-145 [2] (setting [9]), 69000 nM.

Regarding Ac-LLLLRVKR-NH2, the half-life in series [7] is 1.7 h. For the same molecule, the IC50 in the series on LNCaP [1] (setting [8]) came out at 45000 nM; in the series on DU-145 [2] (setting [9]), 25000 nM.

(Values after ChEMBL document CHEMBL4257595, “Improving the Selectivity of PACE4 Inhibitors through Modifications of the P1 Residue” (J Med Chem, 2018).)
